# ChEMBL document CHEMBL2086311, “UDP made a highly promising stable, potent, and selective P2Y6-receptor agonist upon introduction of a boranophosphate moiety” (Bioorg Med Chem, 2012)
# Key:
# [1] = Drug degradation in KCl/HCl buffer assessed as inorganic phosphate formation by 31P-NMR analysis at pH 1.4; type: physicochemical
# Summary of the method: (§1)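 Sodium salt dissolved in KCl/HCl buffer pH 1.4 containing D2O, held at 37 °C. 31P NMR spectra taken at 15 min, 1 h or 24 h intervals, about every 24 h in multi-day runs. Hydrolysis rate taken from change in integration of one starting-material phosphate signal over time, fit to a pseudo-first-order model.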
# [2] = Drug degradation in KCl/HCl buffer assessed as 5-OMe-uridine-H-phosphonate formation by 31P-NMR analysis at pH 1.4; type: physicochemical; summary of the method: as §1
compound,measurement,setting,value
[BH3-][P@@](=O)(OC[C@H]1O[C@@H](n2cc(OC)c(=O)[nH]c2=O)[C@H](O)[C@@H]1O)OP(=O)([O-])[O-].[Na+].[Na+].[Na+],Drug degradation,[1],Active
same,Drug degradation,[2],Active
